In ChEMBL document CHEMBL5329156, “Discovery and development of novel substituted monohydrazides as potent antifungal agents” (RSC Med Chem, 2023):
Values after ≈ are worked out from the molar mass of the structure shown.

Columns and labels:
Candida albicans [1] = assay: Antifungal activity against itraconazole/fluconazole susceptible Candida albicans ATCC MYA-2876 assessed as fungal growth inhibition by double dilution method; format: functional
How it was run: (§1)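 Broth microdilution after CLSI M27-A3/M38-A2 with minor modifications. A single colony was grown overnight in YPD at 35 °C with shaking at 200 rpm. Cells were mixed 1:1 with compound (final 0.06-31.3 µg/mL, from DMSO stocks) and incubated 48 h at 35 °C.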

Candida albicans [2] = assay: Antifungal activity against itraconazole/fluconazole resistant Candida albicans ATCC 90819 assessed as fungal growth inhibition by double dilution method; format: functional; how it was run: as §1
Candida duobushaemulonii [3] = assay: Antifungal activity against Candida duobushaemulonii AR Bank # 391 assessed as fungal growth inhibition by double dilution method; format: functional; details: Candidozyma duobushaemuli
How it was run: (§2)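 Broth microdilution after CLSI M27-A3/M38-A2 with minor changes. Single colony grown overnight in YPD at 35 °C, 200 rpm. Compound final range 0.06-31.3 µg/mL; incubated 48 h at 35 °C.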

Aspergillus nidulans = assay: Antifungal activity against Aspergillus nidulans ATCC 38163 assessed as fungal growth inhibition by double dilution method; format: functional
[Candida] auris [4] = Antifungal activity against Candida auris AR Bank # 383 assessed as fungal growth inhibition by double dilution method; format: functional; details: Candidozyma auris; how it was run: as §2
[Candida] auris [5] = Antifungal activity against Candida auris AR Bank # 389 assessed as fungal growth inhibition by double dilution method; format: functional; details: Candidozyma auris; how it was run: as §2
Candida albicans [6] = assay: Antifungal activity against itraconazole/fluconazole resistant Candida albicans ATCC MYA-1003 assessed as fungal growth inhibition by double dilution method; format: functional; how it was run: as §1
[Candida] haemuloni [7] = Antifungal activity against Candida haemulonii AR Bank # 393 assessed as fungal growth inhibition by double dilution method; format: functional; details: Candidozyma haemuli; how it was run: as §2
HepG2 = assay: Cytotoxicity against human HepG2 cells assessed as reduction in cell viability upto 31.3 microg/ml; format: toxicity, cell-based; details: dose < 31.3 µg/ml
How it was run: (§3)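 Cells in DMEM with 10% FBS and 1% Pen/Strep, seeded at 10,000 cells/well and held overnight at 37 °C, 5% CO2. Compounds added at final 31.3-0.12 µg/mL (0.05% DMSO vehicle) for 24 h. Resazurin then added for 6 h; fluorescence read at ex 560/em 590. Triton X-100 1% as positive control; values normalized to vehicle. Run in quadruplicate.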

Kodamaea ohmeri = assay: Antifungal activity against Kodamaea ohmeri AR Bank # 396 assessed as fungal growth inhibition by double dilution method; format: functional; how it was run: as §2
[Candida] auris [8] = Antifungal activity against Candida auris AR Bank # 385 assessed as fungal growth inhibition by double dilution method; format: functional; details: Candidozyma auris; how it was run: as §2
Saccharomyces cerevisiae [9] = assay: Antifungal activity against Saccharomyces cerevisiae AR Bank # 400 assessed as fungal growth inhibition by double dilution method; format: functional; how it was run: as §2
[Candida] auris [10] = Antifungal activity against Candida auris AR Bank # 388 assessed as fungal growth inhibition by double dilution method; format: functional; details: Candidozyma auris; how it was run: as §2
HEK293 = assay: Cytotoxicity against human HEK-293 cells assessed as reduction in cell viability at 31.3 microg/ml; format: toxicity, cell-based; details: dose 31.3 µg/ml; how it was run: as §3
[Candida] auris [11] = Antifungal activity against Candida auris AR Bank # 381 assessed as fungal growth inhibition by double dilution method; format: functional; details: Candidozyma auris; how it was run: as §2
Clavispora lusitaniae = assay: Antifungal activity against Clavispora lusitaniae AR Bank # 398 assessed as fungal growth inhibition by double dilution method; format: functional; how it was run: as §2
[Candida] auris [12] = Antifungal activity against Candida auris AR Bank # 387 assessed as fungal growth inhibition by double dilution method; format: functional; details: Candidozyma auris; how it was run: as §2
[Candida] auris [13] = Antifungal activity against Candida auris AR Bank # 386 assessed as fungal growth inhibition by double dilution method; format: functional; details: Candidozyma auris; how it was run: as §2
Nakaseomyces glabratus [14] = assay: Antifungal activity against Candida glabrata ATCC 2001 assessed as fungal growth inhibition by double dilution method; format: functional; how it was run: as §2
Aspergillus fumigatus [15] = assay: Antifungal activity against Aspergillus fumigatus NRRL 6113 assessed as fungal growth inhibition by double dilution method; format: functional
J774.A1 = assay: Cytotoxicity against J774A.1 cells assessed as reduction in cell viability at 31.3 microg/ml; format: toxicity, cell-based; details: mouse, dose 31.3 µg/ml; how it was run: as §3
Aspergillus flavus = assay: Antifungal activity against Aspergillus flavus ATCC MYA-3631 assessed as fungal growth inhibition by double dilution method; format: functional
Candida duobushaemulonii [16] = assay: Antifungal activity against Candida duobushaemulonii AR Bank # 392 assessed as fungal growth inhibition by double dilution method; format: functional; details: Candidozyma duobushaemuli; how it was run: as §2
Candida duobushaemulonii [17] = assay: Antifungal activity against Candida duobushaemulonii AR Bank # 394 assessed as fungal growth inhibition by double dilution method; format: functional; details: Candidozyma duobushaemuli; how it was run: as §2
Candida albicans [18] = assay: Antifungal activity against Candida albicans ATCC 64124 assessed as fungal growth inhibition by double dilution method; format: functional; how it was run: as §1
Saccharomyces cerevisiae [19] = assay: Antifungal activity against Saccharomyces cerevisiae AR Bank # 399 assessed as fungal growth inhibition by double dilution method; format: functional; how it was run: as §2
Cryptococcus neoformans = assay: Antifungal activity against Cryptococcus neoformans ATCC MYA-895 assessed as fungal growth inhibition by double dilution method; format: functional; how it was run: as §2
Pichia kudriavzevii [20] = assay: Antifungal activity against Pichia kudriavzevii ATCC 6258 assessed as fungal growth inhibition by double dilution method; format: functional; how it was run: as §2
Nakaseomyces glabratus [21] = assay: Antifungal activity against Candida glabrata ATCC 22019 assessed as fungal growth inhibition by double dilution method; format: functional; how it was run: as §2
Candida albicans [22] = assay: Antifungal activity against itraconazole/fluconazole resistant Candida albicans ATCC MYA-1237 assessed as fungal growth inhibition by double dilution method; format: functional; how it was run: as §1
Pichia kudriavzevii [23] = assay: Antifungal activity against Pichia kudriavzevii AR Bank # 397 assessed as fungal growth inhibition by double dilution method; format: functional; how it was run: as §2
Aspergillus fumigatus [24] = assay: Antifungal activity against Aspergillus fumigatus NRRL 163 assessed as fungal growth inhibition by double dilution method; format: functional
Candida albicans [25] = assay: Antifungal activity against Candida albicans ATCC 10231 assessed as fungal growth inhibition by double dilution method; format: functional; how it was run: as §2
[Candida] haemuloni [26] = Antifungal activity against Candida haemulonii AR Bank # 395 assessed as fungal growth inhibition by double dilution method; format: functional; details: Candidozyma haemuli; how it was run: as §2
[Candida] auris [27] = Antifungal activity against Candida auris AR Bank # 0390 assessed as fungal growth inhibition by double dilution method; format: functional; details: Candidozyma auris; how it was run: as §2
Aspergillus terreus = assay: Antifungal activity against Aspergillus terreus ATCC MYA-3633 assessed as fungal growth inhibition by double dilution method; format: functional
[Candida] auris [28] = Antifungal activity against Candida auris AR Bank # 382 assessed as fungal growth inhibition by double dilution method; format: functional; details: Candidozyma auris; how it was run: as §2
Candida albicans [29] = assay: Antifungal activity against itraconazole/fluconazole susceptible Candida albicans ATCC MYA-2310 assessed as fungal growth inhibition by double dilution method; format: functional; how it was run: as §1
[Candida] auris [30] = Antifungal activity against Candida auris AR Bank # 0384 assessed as fungal growth inhibition by double dilution method; format: functional; details: Candidozyma auris; how it was run: as §2
[Candida] auris [31] = Antifungal activity against Candida auris AR Bank # 384 assessed as fungal growth inhibition by double dilution method; format: functional; details: Candidozyma auris; how it was run: as §2
Aspergillus fumigatus [32] = assay: Antifungal activity against Aspergillus fumigatus NRRL 5109 assessed as fungal growth inhibition by double dilution method; format: functional
[Candida] auris [33] = Antifungal activity against Candida auris AR Bank # 390 assessed as fungal growth inhibition by double dilution method; format: functional; details: Candidozyma auris; how it was run: as §2

COc1ccc(NNC(=O)c2cnccn2)cc1
MIC (Candida albicans [1]): 1.95 µg/mL (≈ 7.98 µM)
MIC (Candida albicans [2]): 0.98 µg/mL (≈ 4.01 µM)
MIC (Candida duobushaemulonii [3]): 0.49 µg/mL (≈ 2.01 µM)
MIC (Aspergillus nidulans): 0.98 µg/mL (≈ 4.01 µM)
MIC ([Candida] auris [4]): 0.98 µg/mL (≈ 4.01 µM)
MIC ([Candida] auris [5]): 0.98 µg/mL (≈ 4.01 µM)
MIC (Candida albicans [6]): 1.95 µg/mL (≈ 7.98 µM)
MIC ([Candida] haemuloni [7]): 0.24 µg/mL (≈ 0.983 µM)
Activity (HepG2): Non-Toxic
MIC (Kodamaea ohmeri): 0.98 µg/mL (≈ 4.01 µM)
MIC ([Candida] auris [8]): 0.98 µg/mL (≈ 4.01 µM)
MIC (Saccharomyces cerevisiae [9]): 0.98 µg/mL (≈ 4.01 µM)
MIC ([Candida] auris [10]): 0.98 µg/mL (≈ 4.01 µM)
Activity (HEK293): Non-Toxic
MIC ([Candida] auris [11]): 1.95 µg/mL (≈ 7.98 µM)
MIC (Clavispora lusitaniae): 0.98 µg/mL (≈ 4.01 µM)
MIC ([Candida] auris [12]): 1.95 µg/mL (≈ 7.98 µM)
MIC ([Candida] auris [13]): 0.49 µg/mL (≈ 2.01 µM)
MIC (Nakaseomyces glabratus [14]): 0.98 µg/mL (≈ 4.01 µM)
MIC (Aspergillus fumigatus [15]): 31.3 µg/mL (≈ 128 µM)
Activity (J774.A1): Non-Toxic
MIC (Aspergillus flavus): > 31.3 µg/mL
MIC (Candida duobushaemulonii [16]): 0.49 µg/mL (≈ 2.01 µM)
MIC (Candida duobushaemulonii [17]): 0.49 µg/mL (≈ 2.01 µM)
MIC (Candida albicans [18]): 0.98 µg/mL (≈ 4.01 µM)
MIC (Saccharomyces cerevisiae [19]): 0.98 µg/mL (≈ 4.01 µM)
MIC (Cryptococcus neoformans): 0.98 µg/mL (≈ 4.01 µM)
MIC (Pichia kudriavzevii [20]): 0.98 µg/mL (≈ 4.01 µM)
MIC (Nakaseomyces glabratus [21]): 3.9 µg/mL (≈ 16 µM)
MIC (Candida albicans [22]): 0.98 µg/mL (≈ 4.01 µM)
MIC (Pichia kudriavzevii [23]): 0.49 µg/mL (≈ 2.01 µM)
MIC (Aspergillus fumigatus [24]): 31.3 µg/mL (≈ 128 µM)
MIC (Candida albicans [25]): 0.49 µg/mL (≈ 2.01 µM)
MIC ([Candida] haemuloni [26]): 0.49 µg/mL (≈ 2.01 µM)
MIC ([Candida] auris [27]): 0.49 µg/mL (≈ 2.01 µM)
MIC (Aspergillus terreus): > 31.3 µg/mL
MIC ([Candida] auris [28]): 0.98 µg/mL (≈ 4.01 µM)
MIC (Candida albicans [29]): 1.95 µg/mL (≈ 7.98 µM)
MIC ([Candida] auris [30]): 0.49 µg/mL (≈ 2.01 µM)
MIC ([Candida] auris [31]): 0.98 µg/mL (≈ 4.01 µM)
MIC (Aspergillus fumigatus [32]): 31.3 µg/mL (≈ 128 µM)
MIC ([Candida] auris [33]): 0.98 µg/mL (≈ 4.01 µM)
